Screening results (PubChem BioAssay)
HTRA1 inh – blocks human HTRA1 serine peptidase | Q92743 | recombinant HTRA1, FP-rhodamine activity-based probe, fluorescence polarization | inhibition, % at 5.96 µM | 0.5% of 340,000 active; in the data active = inhibition above about 36%;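 note: 0% = enzyme with DMSO and 100% = wells lacking enzyme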
GASC-1 inh – human JMJD2C demethylase inhibition; Q9H3R0; GST-JMJD2C(1-420) H3K9me3 demethylation, DELFIA europium; inhibition, % at 2.35 µM; 0.069% of 330,000 active;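 active = more than half of a compound's replicate wells show inhibition beyond 50%, single wells judged on their own value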;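 note: signal counts dimethyl H3K9 product captured on neutravidin plate; 0% = median of DMSO wells and 100% = 0.3 times that DMSO median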
SIAE primary – inhibitors of human sialic acid acetylesterase SIAE. 0.69% of 370,000 active. Q9HAT2. SIAE FP-Rh probe binding, fluorescence polarization. inhibition, % at 9.66 µM;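 active = inhibition above a cutoff: mean of compounds within the control limits plus 3 SD of those, cut at about 17% in these data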;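 note: 0% = plate median of compound wells and 100% = probe without SIAE protein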
Target sequence (Q9HAT2 whole entry, looked up): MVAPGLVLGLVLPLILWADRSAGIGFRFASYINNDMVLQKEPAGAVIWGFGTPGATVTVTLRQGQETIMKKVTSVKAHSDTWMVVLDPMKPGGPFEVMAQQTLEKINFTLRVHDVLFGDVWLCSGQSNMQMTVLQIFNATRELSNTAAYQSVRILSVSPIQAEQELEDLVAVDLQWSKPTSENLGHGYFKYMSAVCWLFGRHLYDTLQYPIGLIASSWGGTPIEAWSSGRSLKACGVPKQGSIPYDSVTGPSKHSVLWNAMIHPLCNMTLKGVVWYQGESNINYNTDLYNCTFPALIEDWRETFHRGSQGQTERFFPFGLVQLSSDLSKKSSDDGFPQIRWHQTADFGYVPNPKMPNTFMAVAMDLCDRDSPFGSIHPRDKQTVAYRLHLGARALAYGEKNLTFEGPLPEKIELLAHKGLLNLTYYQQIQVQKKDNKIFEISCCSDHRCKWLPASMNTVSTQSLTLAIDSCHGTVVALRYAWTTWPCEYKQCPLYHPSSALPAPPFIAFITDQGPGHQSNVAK
PRMT1 inh – PRMT1 (human) inhibition, primary screen; Q99873; recombinant PRMT1, activity-based probe fluorescence polarization; inhibition, % at 2.79 µM; 1.3% of 370,000 active;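 active = inhibition above about 21% made by adding two undisclosed values, limit read from the data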
ABHD4 inh – ABHD4 (mouse) inhibition, primary FP screen; Q8VD66; purified mABHD4, FP-Rh probe fluorescence polarization; inhibition, % at 8.92 µM; 0.54% of 370,000 active;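 active = inhibition exceeding the mean over every tested compound plus 3 SD, cut at about 30% in these data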;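 note: 0% = plate median of compound wells and 100% = S159A mutant with DMSO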
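assay system = mABHD4 protein | compound dosing = single nominal dose of 8.92 µM, 0.89% DMSO final | read-out basis = percent inhibition of probe binding, normalized to plate controls | schedule = Enzyme–compound pre-incubation 45 min, then probe 60 min, both 25 °C | detection = fluorescence polarization, excitation 525 nm, emission 598 nm, BODIPY TMR filters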
PRMT1 inh conf – confirmation of human PRMT1 inhibitors. shares compounds with PRMT1 inh. AID 687036. recombinant His-PRMT1, activity-based probe fluorescence polarization. 42% of 3,300 active. inhibition, % at 2.79 µM;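 active = mean inhibition across replicates above the hit cutoff derived for the earlier primary screen, cut at about 22% in these data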
* hit, by the source's call; ? = inconclusive; / = no result shown. In the library only some 2.4% were active in any assay of this set; here they are far more common.

SMILES	HTRA1 inh	GASC-1 inh	SIAE primary	PRMT1 inh	ABHD4 inh	PRMT1 inh conf
Cc1[nH]nc2c1C(c1ccc(O)cc1)C1=C(CC(C)(C)CC1=O)N2 (stereo not drawn)	7	15	4	1	3	/
O=c1c2ccccc2sn1-c1nccs1	/	-6	-2	97*	10	88*
CC(C)NC(=O)C1(C)CCCN1C/C=C/c1ccccc1 (stereo not drawn)	/	/	3	-3	-1	/
CCOC(=O)C1CCN(c2nc(N)c3c(N)nc(SCC(=O)O)cc3c2C#N)CC1	15	?	-2	55*	26	26*
CC(=O)Nc1c(O)c2ccccc2[nH]c1=O	7	-18	2	36*	2	13
CC(C)CN(C(=O)CSc1nc(-c2ccccc2)cn1N)c1c(N)n(Cc2ccccc2)c(=O)[nH]c1=O	-8	-2	10	26*	2	10
O=C(Nc1ccc(Cl)c(C(F)(F)F)c1)[C@@H]1CC=C[C@@H]2CCN(C3CC3)C(=O)[C@@H]21	-4	-5	-8	0	-2	/
COC(=O)[C@@]1(C)[C@H]2C(=O)N(Cc3ccccc3)C(=O)[C@H]2[C@H]2CN=C(SCc3ccccc3)N21	3	/	7	0	4	/
COc1ccc(OCC2CN(C3CCCC3)S(=O)(=O)CCO2)cc1 (stereo not drawn)	/	/	2	-5	1	/
N=C1/C(=C\c2ccc(SCc3ccco3)o2)C(=O)N=C2SC=NN12	-108	-11	-60	51*	-119	12
CCN(CC)C(=O)CSc1nnc2nnc3cc(OC)ccc3n12	/	0	6	29*	7	26*
O=C(c1cc(Cl)cc(Cl)c1)N1CC[C@H]2[C@H](CCCN2Cc2cc(F)cc(F)c2)C1	/	/	4	-4	-4	/
O=C1CC(N2CCC(c3nc4ccccc4[nH]3)CC2)C(=O)N1c1ccccc1F (stereo not drawn)	-2	15	10	32*	0	3
CCOC(=O)C1=C(C)N=c2s/c(=C/c3cccc([N+](=O)[O-])c3O)c(=O)n2C1c1ccccc1 (stereo not drawn)	11	-8	-2	49*	6	41*
Cc1ccc(NC(=O)CN2C(=O)S/C(=C/c3ccc(-c4cc(C(=O)O)ccc4C)o3)C2=O)cc1C	-29	-17	-23	28*	20	10
O=C1C(Cl)=C(N2CCC(C(=O)O)CC2)C(=O)c2ccccc21	7	6	/	/	/	/
O=C(c1cc(F)ccc1F)N1CCC(Oc2cccnc2)CC1	/	/	-9	-2	0	/
Cc1ccc(Cc2c(-c3ccco3)nc3ccc(Br)cn23)cc1	/	/	-2	31*	11	16
Cc1sc(NC(=S)NC(=O)c2ccco2)c(C#N)c1C	-4	0	-2	49*	-6	3
COc1ccc2c(c1)[C@@]1(OCCC=C[C@H]1C)C(=O)N2Cc1ccc(F)cc1	/	/	5	0	3	/
Oc1ccc(Cl)cc1C=Nc1ccc2c3c(cccc13)CC2	21	10	-1	39*	20	13
C[n+]1c(-c2ccccc2)sc([S-])c1-c1ccccc1	/	0	-2	51*	-4	20
COC(=O)C1CN(Cc2ccccc2)CCS(=O)(=O)N1Cc1ccc(C)cc1 (stereo not drawn)	/	/	2	4	-7	/
Cc1ccc(/C(C#N)=C\c2ccc(N3CCOCC3)o2)cc1	2	0	8	27*	4	11
COc1ccc2nc(NC(=S)N(C)C)sc2c1	-6	-11	-8	28*	0	-1
SMILES	HTRA1 inh	GASC-1 inh	SIAE primary	PRMT1 inh	ABHD4 inh	PRMT1 inh conf
CCN(CC)CCCNC(=O)/C=C/C(=O)O	0	22	2	27*	0	-1
COc1ccc(S(=O)(=O)N(C(C)=O)c2ccc3oc(=O)sc3c2)cc1	22	12	-13	94*	-4	64*
COc1ccc2c(c1)C1C=CCC1C(c1cc3c(cc1Br)OCO3)N2 (stereo not drawn)	32	-1	5	6	8	/
O=C1C=CC(=Nc2ccc3c(c2)Cc2cc(F)ccc2-3)O1	-10	/	-6	74*	4	87*
CCCCC(=O)Nc1ccc(C(=O)NCC2COc3ccccc3O2)cc1 (stereo not drawn)	/	/	-3	0	-5	/
Cc1ccc(N2C(=O)c3cccc4c(N)ccc(c34)C2=O)c2cccnc12	11	16	-38	94*	4	119*
COc1ccc(CN[C@@H]2CC[C@@]34CCCN3C(=O)CCC[C@H]4C2)cc1	/	/	0	-3	1	/
CCOC(=O)c1sc(N)c(C(=O)Nc2ccccc2OC)c1C	-19	7	2	26*	0	7
C[C@H](CO)N1C[C@H](C)[C@@H](CN(C)C(=O)Nc2ccnc(N3CCOCC3)c2)OCc2cn(nn2)CCCC1=O	/	/	6	1	4	/
O=C1CC(N(O)C2CC(=O)N(Cc3ccccc3)C2=O)C(=O)N1Cc1ccccc1 (stereo not drawn)	-18	10	0	9	-7	/
NS(=O)(=O)c1ccc(-c2ccc(/C=C3\C(=O)Nc4ccccc43)o2)cc1	/	-12	/	/	/	/
CCN(C(=O)COc1cccc2cccnc12)C1CCS(=O)(=O)C1 (stereo not drawn)	4	20	2	33*	4	4
Cc1nnc(SCC2=C(C(=O)O)N3C(=O)C(NC(=O)Cn4cnnn4)C3SC2)s1 (stereo not drawn)	5	-6	14	12	-3	/
c1ccc(-c2sc3ccccc3c2-c2ccc(OCCN3CCCCC3)cc2)cc1	-4	-6	-3	-3	10	/
CCOC(=O)C1=C(C)N=c2s/c(=C\c3cccc(OCC(=O)O)c3)c(=O)n2C1c1ccccc1 (stereo not drawn)	-5	0	-1	32*	-9	9
c1ccc(-c2nc(-c3ccco3)cs2)nc1	6	56*	-4	51*	-4	1
COc1ccc(N2C(=O)CC(Sc3nc4ccccc4s3)C2=O)cc1OC (stereo not drawn)	0	-1	0	26*	4	23*
O=C(Nc1sc2c(c1-c1nc3ccccc3s1)CCNC2)C(F)(F)F	/	/	0	41*	11	10
CCN1C(=O)CC(N2CCC(C(=O)N3CCOCC3)CC2)C1=O (stereo not drawn)	1	9	3	8	-5	/
OC(c1ccc(Cl)c(F)c1)c1ncc(-c2cccc3ccccc23)[nH]1 (stereo not drawn)	/	/	-12	4	-31	/
O=c1c2c(n3nnnc3n1Cc1ccc(Cl)cc1)-c1ccccc1CC21CCCC1	/	/	0	1	-5	/
O=C(O)c1ccccc1-c1c2cc(I)c(=O)c(I)c-2oc2c(I)c(O)c(I)cc12	-149	/	-292	83*	-243	75*
Cc1c(NS(=O)(=O)c2cc3c(cc2Br)CCN3C(=O)C2CC2)c(=O)n(-c2ccccc2)n1C	/	/	4	-1	7	/
CCOC(=O)[C@@]12CCCC3=C1N(CCC3)C(=O)[C@H]2CC(=O)N1CCC(c2ccccc2)CC1	/	/	1	-2	4	/
